Consider nine molecules from ChEMBL document CHEMBL1139610, “Design, synthesis, and biological evaluation of novel 4-hydro-quinoline-3-carboxamide derivatives as an immunomodulator” (2005).

Format in all cases: functional
A short description of assay [1]: In vitro percent inhibition of LPS induced B-cell proliferation at the dose 1 ug/mL. The procedure, abridged:
(§1)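 Splenocyte single-cell suspension (red cells lysed, 0.16 M NH4Cl-Tris), RPMI-1640 + 10% FBS, 2.5×10^6/mL; LPS 10 µg/mL stimulation with drug at final 1, 10 or 100 µg/mL, triplicate wells; cultured 72 h, 37 °C, [3H]thymidine pulse 0.5 µCi last 16 h, β-counting; %inhibition = (control mean − drug mean)/control mean.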

Assay [2] is described as follows: In vitro percent inhibition of LPS induced B-cell proliferation at the dose 100 ug/mL. The gist of the method: as §1
Assay [3] concerns the target T1, Tumor necrosis factor (Mus musculus) (UniProt P06804).
T1 sequence (whole entry): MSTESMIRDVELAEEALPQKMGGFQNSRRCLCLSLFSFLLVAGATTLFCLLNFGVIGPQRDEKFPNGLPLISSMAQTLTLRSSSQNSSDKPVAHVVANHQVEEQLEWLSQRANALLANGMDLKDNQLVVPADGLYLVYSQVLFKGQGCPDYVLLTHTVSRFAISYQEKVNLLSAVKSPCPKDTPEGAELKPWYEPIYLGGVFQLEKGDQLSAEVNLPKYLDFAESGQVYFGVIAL
Kind of assay: In vitro percent inhibition of tumor necrosis factor, alpha secreted by macrophage at the dose 10 ug/mL. The gist of the method: (§2)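 RAW264.7 macrophages in RPMI 1640 with 10% FCS, 2 mM glutamine, gentamycin; seeded 2×10^5/mL, grown ~3 days to confluence at 37 °C, 5% CO2; LPS 10 µg/mL plus drug at final 1, 10 or 100 µg/mL for 24 h; supernatant TNF-α by ELISA; %inhibition = (control mean − drug mean)/control mean.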

A short description of assay [4]: In vitro percent inhibition of LPS induced B-cell proliferation at the dose 10 ug/mL. The procedure, abridged: as §1
Assay [5] in a line: In vitro percent inhibition of ConA induced T-cell proliferation at the dose 100 ug/mL. The procedure, abridged: (§3)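 Spleen cells sieved to single-cell suspension, red cells lysed with 0.16 M NH4Cl-Tris, washed, in RPMI-1640 + 10% FBS; seeded at 2.5×10^6/mL, stimulated with ConA 0.5 µg/mL, drug final 1, 10 or 100 µg/mL, triplicates; 72 h at 37 °C, [3H]thymidine 0.5 µCi for final 16 h; cpm counted; %inhibition = (control − drug)/control.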

Assay [6] can be described thus: In vitro percent inhibition of ConA induced T-cell proliferation at the dose 1 ug/mL. The gist of the method: as §3
For assay [7], the target named is T1, Tumor necrosis factor (Mus musculus). Kind of assay: In vitro percent inhibition of tumor necrosis factor, alpha secreted by macrophage at the dose 100 ug/mL. The procedure, abridged: as §2
For assay [8] the target is unchanged. Briefly: In vitro percent inhibition of tumor necrosis factor, alpha secreted by macrophage at the dose 1 ug/mL. The gist of the method:
as §2

Assay [9] in a line: In vitro percent inhibition of ConA induced T-cell proliferation at the dose 10 ug/mL. The procedure, abridged:
as §3

By inhibition is commonly meant the drop in the measured response relative to a control, in per cent.

For `O=C(Nc1ccc(N(CCO)CCO)cc1)c1cnc2ccccc2c1O`, the inhibition at 1 µg/mL in assay [1] is 38%; in assay [6], 45.8%. Besides, the inhibition at 100 µg/mL was 88.5% in assay [2] and 99.1% in [5]. For the same molecule, the figures for the inhibition in assay [3], in assay [7] and in assay [8] were 12.1%, 30.4% and 1.82%, respectively. Also, the values for the inhibition at 10 µg/mL in [4] and in assay [9] were 75.8% and 61%, respectively.

In the case of `O=C(O)c1ccc(NC(=O)c2cnc3ccccc3c2O)cc1`, the inhibition at 1 µg/mL is -1.94% in assay [1] and 28.6% in [6]. The inhibition at 100 µg/mL was 28% in assay [2] and -20.9% in assay [5]. Also, the inhibition in assay [3] came to 5.61%; in assay [7], 27.5%; in assay [8], 31.2%. Also, the inhibition at 10 µg/mL stood at 4.33% in assay [4] and 38.8% in assay [9].

As for `CN(C(=O)c1c(O)c2ccccc2n(C)c1=O)c1ccccc1` [ROQUINIMEX], the results for the inhibition at 1 µg/mL in assay [1] and in assay [6] were 0% and 58.1%, respectively. In addition, the inhibition at 100 µg/mL was 62.7% in assay [2] and 78.5% in assay [5]. The inhibition in assay [3] was 18.2%; in assay [7], 27.3%; in [8], 9.95%. Moreover, the inhibition at 10 µg/mL in [4] amounted to 24.6%; in assay [9], 70.6%.

`COc1ccc2c(O)c(C(=O)N(C)c3ccccc3)cnc2c1`: the inhibition at 1 µg/mL in assay [1] was found to be 41.3%; in [6] it was 36.5%. Besides, the inhibition at 100 µg/mL in [2] worked out at 57.5%; in [5] it was 53.7%. The inhibition stood at 35.7% in assay [3], 35.7% in assay [7] and 12.1% in assay [8]. In addition, the inhibition at 10 µg/mL in assay [4] was 24.9%; in [9], 29.3%.

On to `CSc1ccc2c(c1)c(O)c(C(=O)N(C)c1ccccc1)c(=O)n2C`, for which the inhibition at 1 µg/mL in assay [1] was found to be 13.6%; in [6], 52%. The inhibition at 100 µg/mL in assay [2] was determined as 37.8%; in assay [5], 79.6%. In addition, the inhibition in [3] was determined as 11.2%; in assay [7], 29.7%; in assay [8], 14.7%. Further, the inhibition at 10 µg/mL came to 30.3% in [4] and 75.3% in assay [9].

`O=C(Nc1ccccc1)c1cnc2cc(Cl)ccc2c1O`: the inhibition at 1 µg/mL in assay [1] is -2.65%; in [6], 16.7%. The values for the inhibition at 100 µg/mL in [2] and in assay [5] were 27.1% and 22.3%, respectively. Besides, the inhibition is 10.4% in assay [3], 23.1% in assay [7] and 10.5% in assay [8]. Further, the inhibition at 10 µg/mL in assay [4] came to 12.3%; in [9] it was 32.6%.

With `O=C(O)c1ccc(NC(=O)c2cnc3ccc(Cl)cc3c2O)cc1`, the inhibition at 1 µg/mL in assay [1] was 17.8%; in [6] it was 12.7%. The figures for the inhibition at 100 µg/mL in assay [2] and in [5] were 87% and 98.9%, respectively. In addition, the inhibition in assay [3] is 32.1%; in assay [7], -5.35%; in assay [8], 0.78%. The inhibition at 10 µg/mL was found to be 52.9% in assay [4] and 61.5% in assay [9].

For the molecule `CCCN(CCC)C(=O)c1cnc2cc(Cl)ccc2c1O`, the values for the inhibition at 1 µg/mL in [1] and in assay [6] were -3.57% and 42.1%, respectively. Also, the figures for the inhibition at 100 µg/mL in [2] and in [5] were 12.6% and 51.2%, respectively. Further, the inhibition is 18.4% in assay [3], -4.03% in [7] and 14.7% in assay [8]. The inhibition at 10 µg/mL in assay [4] is 18.1%; in [9] it was 49.5%.

On to `CN(C(=O)c1cnc2cc(Cl)ccc2c1O)c1ccccc1`, for which the inhibition at 1 µg/mL in [1] was -4.33%; in assay [6], -24.7%. For the same molecule, the inhibition at 100 µg/mL in assay [2] turned out to be 14.1%; in assay [5] it was 41.2%. Moreover, the inhibition in [3] worked out at 5.61%; in assay [7], 25.6%; in assay [8], 18.6%. Also, the values for the inhibition at 10 µg/mL in [4] and in assay [9] were -26.7% and -27.6%, respectively.
